Values after ≈ are worked out from the molar mass of the structure shown.
Tests used:
Pseudomonas aeruginosa = assay: Antibacterial activity against Pseudomonas aeruginosa MTCC 2453 assessed as growth inhibition after 24 hrs by agar dilution method; format: functional; settings: MTCC 2453, 24 h
Bacillus subtilis [1] = assay: Antibacterial activity against Bacillus subtilis MTCC 121 assessed as growth inhibition after 24 hrs by agar dilution method; format: functional; settings: MTCC 121, 24 h
Escherichia coli = assay: Antibacterial activity against Escherichia coli MTCC 739 assessed as growth inhibition after 24 hrs by agar dilution method; format: functional; settings: MTCC 739, 24 h
Micrococcus luteus [2] = assay: Antibacterial activity against Micrococcus luteus MTCC 2470 assessed as growth inhibition after 24 hrs by agar dilution method; format: functional; settings: MTCC 2470, 24 h
Staphylococcus [3] = assay: Antibacterial activity against 16-membered ring macrolide- lincosamide-streptogramin B-resistant Staphylococcus MTCC 2940 assessed as growth inhibition after 24 hrs by agar dilution method; format: functional; settings: MTCC 2940, 24 h
Staphylococcus aureus [4] = assay: Antibacterial activity against Staphylococcus aureus MTCC 96 assessed as growth inhibition after 24 hrs by agar dilution method; format: functional; settings: MTCC 96, 24 h
[5] = test system: Mycobacterium tuberculosis; assay: Antitubercular activity against Mycobacterium tuberculosis XDR-1 assessed as growth inhibition after 2 to 3 weeks by broth microdilution method; format: functional
Procedure, shortened: (§1)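 Primary screen of all compounds against H37Rv at a single concentration in triplicate by microplate dilution. Actives then went to MIC determination by broth microdilution against H37Rv, rifampicin-resistant and XDR-1 isolates. Plates incubated 2–3 weeks at 37 °C in a CO2 incubator. MIC read visually as absence of growth turbidity. Rifampicin and linezolid served as reference drugs.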

[6] = test system: Mycobacterium tuberculosis; assay: Antitubercular activity against Mycobacterium tuberculosis H37Rv assessed as growth inhibition after 2 to 3 weeks by broth microdilution method; format: functional; procedure, shortened: as §1
Bacillus subtilis [7] = assay: Antibacterial activity against Bacillus subtilis MTCC 121 assessed as growth inhibition at 20 ug/mL after 24 hrs; format: functional; settings: MTCC 121, 24 h, read-out: IZ
Micrococcus luteus [8] = assay: Antibacterial activity against Micrococcus luteus MTCC 2470 assessed as growth inhibition at 20 ug/mL after 24 hrs; format: functional; settings: MTCC 2470, 24 h, read-out: IZ
Staphylococcus [9] = assay: Antibacterial activity against 16-membered ring macrolide- lincosamide-streptogramin B-resistant Staphylococcus MTCC 2940 assessed as growth inhibition at 20 ug/mL after 24 hrs; format: functional; settings: MTCC 2940, 24 h, read-out: IZ
Staphylococcus aureus [10] = assay: Antibacterial activity against Staphylococcus aureus MTCC 96 assessed as growth inhibition at 20 ug/mL after 24 hrs; format: functional; settings: MTCC 96, 24 h, read-out: IZ
[11] = Cytotoxicity against mouse J744 cells assessed as growth inhibition after 24 hrs by MTT assay; format: cell-based; settings: J744, 24 h
Procedure, shortened: (§2)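 Mouse J-774 macrophages exposed to test material (40) in RPMI with 10% FCS for 24 h at 37 °C under CO2. MTT then added with a further 3 h incubation. Formazan absorbance read at […]. Percent cytotoxicity calculated relative to untreated cells.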

[12] = Selectivity index, ratio of IC50 for mouse J744 cells to MIC for Mycobacterium tuberculosis H37Rv; format: functional
[13] = Cytotoxicity against mouse J744 cells assessed as growth inhibition at 40 ug/mL after 24 hrs by MTT assay relative to control; format: cell-based; settings: read-out: GI; procedure, shortened: as §2

Structure (SMILES)	MIC (Pseudomonas aeruginosa)	MIC (Bacillus subtilis [1])	MIC (Escherichia coli)	MIC (Micrococcus luteus [2])	MIC (Staphylococcus [3])	MIC (Staphylococcus aureus [4])	MIC [5]	MIC [6]	zone of inhibition at 20 µg/mL (Bacillus subtilis [7])	zone of inhibition at 20 µg/mL (Micrococcus luteus [8])	zone of inhibition at 20 µg/mL (Staphylococcus [9])	zone of inhibition at 20 µg/mL (Staphylococcus aureus [10])	IC50 [11]	Selectivity Index [12]	inhibition at 24 h, 40 ug/mL [13]
Cc1cccc(-c2cn(C[C@H]3CN(c4ccc(N5CCN(Cc6cc(-c7ccccc7C)n(-c7ccc(F)cc7)c6C)CC5)c(F)c4)C(=O)O3)nn2)c1	> 40 µg/mL	9 µg/mL (≈ 12.6 µM)	> 40 µg/mL	> 40 µg/mL	> 40 µg/mL	> 40 µg/mL	> 16 µg/mL	> 16 µg/mL	–	–	–	–	–	–	–
Cc1ccccc1-c1cc(CN2CCN(c3ccc(N4C[C@H](Cn5cc(-c6cncn6C)nn5)OC4=O)cc3F)CC2)c(C)n1-c1ccc(F)c(F)c1	> 40 µg/mL	> 30 µg/mL	> 40 µg/mL	10 µg/mL (≈ 13.9 µM)	> 30 µg/mL	10 µg/mL (≈ 13.9 µM)	> 16 µg/mL	> 6.25 µg/mL	–	–	–	–	–	–	–
CC(=O)NC[C@H]1CN(c2ccc(N3CCN(Cc4cc(-c5cccc(Cl)c5)n(-c5ccccc5F)c4C)CC3)c(F)c2)C(=O)O1	> 40 µg/mL	1.5 µg/mL (≈ 2.37 µM)	> 40 µg/mL	1.5 µg/mL (≈ 2.37 µM)	2 µg/mL (≈ 3.15 µM)	0.5 µg/mL (≈ 0.788 µM)	> 16 µg/mL	8 µg/mL (≈ 12.6 µM)	18 mm	27 mm	23 mm	18 mm	–	–	–
CC(=O)NC[C@H]1CN(c2ccc(N3CCN(Cc4cc(-c5ccc(C(C)C)cc5)n(-c5ccc(F)cc5F)c4C)CC3)c(F)c2)C(=O)O1	> 40 µg/mL	1.5 µg/mL (≈ 2.27 µM)	> 40 µg/mL	3 µg/mL (≈ 4.55 µM)	6 µg/mL (≈ 9.09 µM)	2 µg/mL (≈ 3.03 µM)	16 µg/mL (≈ 24.3 µM)	4 µg/mL (≈ 6.06 µM)	12 mm	18 mm	15 mm	16 mm	> 40 µM	>10	40.2%
Cc1c(CN2CCN(c3ccc(N4C[C@H](Cn5cc(-c6ccccn6)nn5)OC4=O)cc3F)CC2)cc(-c2ccc(F)cc2F)n1-c1ccc(F)cc1	> 40 µg/mL	1 µg/mL (≈ 1.38 µM)	> 40 µg/mL	3 µg/mL (≈ 4.15 µM)	6 µg/mL (≈ 8.3 µM)	0.5 µg/mL (≈ 0.692 µM)	16 µg/mL (≈ 22.1 µM)	4 µg/mL (≈ 5.53 µM)	24 mm	36 mm	40 mm	39 mm	> 40 µM	>10	31.9%
Cc1ccc(-c2cc(CN3CCN(c4ccc(N5C[C@H](Cn6cc(-c7ccccn7)nn6)OC5=O)cc4F)CC3)c(C)n2-c2ccc(Cl)c(Cl)c2)cc1	> 40 µg/mL	1 µg/mL (≈ 1.33 µM)	> 40 µg/mL	2.5 µg/mL (≈ 3.33 µM)	> 40 µg/mL	8 µg/mL (≈ 10.6 µM)	16 µg/mL (≈ 21.3 µM)	4 µg/mL (≈ 5.32 µM)	–	–	–	–	–	–	–
Cc1ccccc1-c1cc(CN2CCN(c3ccc(N4C[C@H](Cn5cc(-c6ccccn6)nn5)OC4=O)cc3F)CC2)c(C)n1-c1ccc(F)c(F)c1	> 40 µg/mL	12 µg/mL (≈ 16.7 µM)	> 40 µg/mL	> 30 µg/mL	5 µg/mL (≈ 6.96 µM)	> 30 µg/mL	16 µg/mL (≈ 22.3 µM)	4 µg/mL (≈ 5.56 µM)	–	–	–	–	> 40 µM	>10	40%
Cc1ccc(-c2cc(CN3CCN(c4ccc(N5C[C@H](Cn6cc(-c7ccccc7)nn6)OC5=O)cc4F)CC3)c(C)n2-c2ccc(Cl)c(Cl)c2)cc1	> 40 µg/mL	2.5 µg/mL (≈ 3.33 µM)	> 40 µg/mL	0.5 µg/mL (≈ 0.666 µM)	9 µg/mL (≈ 12 µM)	8 µg/mL (≈ 10.7 µM)	> 16 µg/mL	> 16 µg/mL	14 mm	17 mm	19 mm	21 mm	–	–	–
Cc1ccccc1-c1cc(CN2CCN(c3ccc(N4C[C@H](Cn5cc(-c6cncn6C)nn5)OC4=O)cc3F)CC2)c(C)n1-c1ccc(F)cc1	> 40 µg/mL	> 30 µg/mL	> 40 µg/mL	> 30 µg/mL	> 30 µg/mL	10 µg/mL (≈ 14.2 µM)	8 µg/mL (≈ 11.4 µM)	2 µg/mL (≈ 2.84 µM)	–	–	–	–	> 40 µM	>10	49.3%
Cc1c(CN2CCN(c3ccc(N4C[C@H](Cn5cc(-c6ccccc6)nn5)OC4=O)cc3F)CC2)cc(-c2ccc(Cl)c(F)c2)n1-c1ccc(OC(F)(F)F)cc1	> 40 µg/mL	> 40 µg/mL	> 40 µg/mL	8 µg/mL (≈ 9.95 µM)	> 40 µg/mL	> 40 µg/mL	> 16 µg/mL	> 16 µg/mL	–	–	–	–	–	–	–

Reference: ChEMBL document CHEMBL2390903, “Anti-tubercular agents. Part 7: a new class of diarylpyrrole-oxazolidinone conjugates as antimycobacterial agents” (Eur J Med Chem, 2013)
